ChEMBL document CHEMBL4699391, “Conversion of amino acids to aryl/heteroaryl ethanol metabolites using human CYP2D6-expressing live baker''s yeast” (RSC Med Chem, 2020)
The source made the active and inactive calls.

Assays:
[1] = biological target: BDNF/NT-3 growth factors receptor (Homo sapiens) (UniProt Q16620); experiment: Induction of TrkB activation in human SH-SY5Y cells assessed as increase in Akt phosphorylation at 10 uM after 4 hrs by Western blot analysis; assay type: cell-based; conditions: filed as activator
Sequence of BDNF/NT-3 growth factors receptor (Homo sapiens) (Q16620 32-822 limits assumed): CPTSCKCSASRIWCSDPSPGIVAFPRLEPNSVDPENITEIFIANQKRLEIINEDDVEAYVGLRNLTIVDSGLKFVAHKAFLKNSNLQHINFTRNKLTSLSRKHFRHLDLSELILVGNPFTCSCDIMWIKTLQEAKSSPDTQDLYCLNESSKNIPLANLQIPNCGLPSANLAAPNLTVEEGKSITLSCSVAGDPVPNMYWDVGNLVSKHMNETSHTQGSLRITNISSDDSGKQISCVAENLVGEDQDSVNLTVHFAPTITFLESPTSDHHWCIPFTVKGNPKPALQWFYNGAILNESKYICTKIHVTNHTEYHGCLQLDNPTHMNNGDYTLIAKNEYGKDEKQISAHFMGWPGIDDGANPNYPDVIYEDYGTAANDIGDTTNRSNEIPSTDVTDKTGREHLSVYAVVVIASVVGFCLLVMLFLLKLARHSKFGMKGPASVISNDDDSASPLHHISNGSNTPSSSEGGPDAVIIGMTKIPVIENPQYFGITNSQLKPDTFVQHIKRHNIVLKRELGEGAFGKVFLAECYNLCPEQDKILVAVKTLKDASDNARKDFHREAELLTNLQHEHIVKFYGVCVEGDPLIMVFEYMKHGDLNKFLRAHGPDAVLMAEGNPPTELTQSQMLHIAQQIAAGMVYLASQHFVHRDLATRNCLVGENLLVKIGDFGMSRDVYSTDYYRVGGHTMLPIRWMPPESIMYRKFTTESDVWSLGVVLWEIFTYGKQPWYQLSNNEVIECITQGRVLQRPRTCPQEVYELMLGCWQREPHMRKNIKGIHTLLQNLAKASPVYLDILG

[2] = system: SH-SY5Y; experiment: Neuroprotective activity against corticosterone-induced neurotoxicity in human SH-SY5Y cells assessed as induction of BDNF neurotropic response at 10 uM preincubated for 2 hrs followed by corticosterone addition and measured after 4 hrs by ELISA; assay type: functional, cell-based; conditions: time 6.0 hrs
[3] = biological target: BDNF/NT-3 growth factors receptor (Homo sapiens) (UniProt Q16620); experiment: Induction of TrkB activation in human SH-SY5Y cells assessed as increase in phosphorylated TrkB level at 10 uM after 4 hrs by Western blot analysis; assay type: cell-based; conditions: filed as activator
[4] = biological target: BDNF/NT-3 growth factors receptor (Homo sapiens) (UniProt Q16620); experiment: Induction of TrkB activation in human SH-SY5Y cells assessed as increase in ERK1/2 phosphorylation at 10 uM after 4 hrs by Western blot analysis; assay type: cell-based; conditions: filed as activator
[5] = system: N2a; experiment: Neuroprotective activity against corticosterone-induced neurotoxicity in mouse N2a cells assessed as increase in cell viability at 10 uM preincubated for 24 hrs followed by corticosterone addition and measured after 24 hrs; assay type: functional, cell-based; conditions: time 48.0 hrs
How it was run: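 Mouse neuroblastoma N2a cells were pretreated with test compound for 24 hrs. They were then co-treated with the neurotoxin, printed as cortisone, at 400 μM for a further 24 hrs before neuroprotection was assessed. P value thresholds were ≤0.05, <0.01 and 0.001.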

[6] = system: SH-SY5Y; experiment: Neuroprotective activity against corticosterone-induced neurotoxicity in human SH-SY5Y cells assessed as induction of BDNF neurotropic response at 5 nM preincubated for 2 hrs followed by corticosterone addition and measured after 4 hrs by ELISA; assay type: functional, cell-based; conditions: time 6.0 hrs
[7] = system: N2a; experiment: Neuroprotective activity against corticosterone-induced neurotoxicity in mouse N2a cells assessed as increase in cell viability at 5 nM preincubated for 24 hrs followed by corticosterone addition and measured after 24 hrs; assay type: functional, cell-based; conditions: time 48.0 hrs
[8] = biological target: BDNF/NT-3 growth factors receptor (Homo sapiens) (UniProt Q16620); experiment: Induction of TrkB activation in human SH-SY5Y cells assessed as increase in phosphorylated TrkB level at 5 nM after 4 hrs by Western blot analysis; assay type: cell-based; conditions: filed as activator
[9] = biological target: BDNF/NT-3 growth factors receptor (Homo sapiens) (UniProt Q16620); experiment: Induction of TrkB activation in human SH-SY5Y cells assessed as increase in ERK1/2 phosphorylation at 5 nM after 4 hrs by Western blot analysis; assay type: cell-based; conditions: filed as activator
[10] = biological target: BDNF/NT-3 growth factors receptor (Homo sapiens) (UniProt Q16620); experiment: Induction of TrkB activation in human SH-SY5Y cells assessed as increase in Akt phosphorylation at 5 nM after 4 hrs by Western blot analysis; assay type: cell-based; conditions: filed as activator

Activity [1] | Activity [3] | Activity [4] | Activity [8] | Activity [9] | Activity [10] | SMILES | Activity [2] | Activity [5] | Activity [6] | Activity [7]
Active | Active | Active |  |  |  | OCCc1ccc(O)cc1 | Active | Active |  | 
Active | Active | Active |  |  |  | OCCc1c[nH]c2ccccc12 | Active | Active |  | 
 |  |  | Active | Active | Active | O=c1cc(-c2ccccc2)oc2c(O)c(O)ccc12 |  |  | Active | Active
